Data as given in ChEMBL document CHEMBL1141286, “Benzochromenones from the marine crinoid Comantheria rotula inhibit hypoxia-inducible factor-1 (HIF-1) in cell-based reporter assays and differentially suppress the growth of certain tumor cell lines” (J Nat Prod, 2007).

What was measured:
OVCAR-4 = assay: Growth inhibition of human OVACAR4 cells; type: functional; conditions: for TGI: read-out: Log TGI (converted)
A498 = assay: Growth inhibition of human A498 cells; type: functional; conditions: for TGI: read-out: Log TGI (converted)
HT-29 = assay: Growth inhibition of human HT29 cells; type: functional; conditions: for CC50: read-out: Log LC50 (the source's name) (converted); for TGI: read-out: Log TGI (converted)
[1] = DPPH radical scavenging activity relative to Trolox; type: functional; design: concentration or dose not given beside the values
Procedure, shortened: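 Compounds were made up as DMSO stocks and diluted in isopropanol to a final 10 μM. Each was mixed with DPPH in isopropanol at 10 μM or 30 μM DPPH, and absorbance was read at 515 nm. Scavenging was calculated as [1 − OD515(compound)/OD515(control)] × 100, then expressed as a percentage of Trolox activity. One experiment was run in triplicate.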

HCC 2998 = assay: Growth inhibition of human HCC2998 cells; type: functional; conditions: for CC50: read-out: Log LC50 (the source's name) (converted); for TGI: read-out: Log TGI (converted)
HL-60 = assay: Growth inhibition of human HL60 cells; type: functional; conditions: for TGI: read-out: Log TGI (converted)
SK-MEL-5 = assay: Growth inhibition of human SK-MEL5 cells; type: functional; conditions: for TGI: read-out: Log TGI (converted)
UACC-257 = assay: Growth inhibition of human UACC257 cells; type: functional; conditions: for TGI: read-out: Log TGI (converted)
NCI-H460 = assay: Growth inhibition of human NCI-H460 cells; type: functional; conditions: for CC50: read-out: Log LC50 (the source's name) (converted); for TGI: read-out: Log TGI (converted)
IGROV-1 = assay: Growth inhibition of human IGROV1 cells; type: functional; conditions: for CC50: read-out: Log LC50 (the source's name) (converted); for TGI: read-out: Log TGI (converted)
[2] = Inhibition of luciferase
Procedure, shortened: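 Purified recombinant firefly luciferase (QuantiLum, 46.8 μg mL−1) mixed with compound in passive lysis buffer containing BSA (1 mg mL−1); equal volume of luciferase substrate added, light output read; percentage inhibition relative to DMSO control; concentration-response curves up to 30 μM.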

RPMI-8226 = assay: Growth inhibition of human RPMI8226 cells; type: functional
MOLT-4 = assay: Growth inhibition of human MOLT4 cells; type: functional; conditions: for CC50: read-out: Log LC50 (the source's name) (converted); for TGI: read-out: Log TGI (converted)
SF-539 = assay: Growth inhibition of human SF539 cells; type: functional; conditions: for TGI: read-out: Log TGI (converted)
OVCAR-8 = assay: Growth inhibition of human OVACAR8 cells; type: functional; conditions: for TGI: read-out: Log TGI (converted)
TK-10 = assay: Growth inhibition of human TK10 cells; type: functional; conditions: for TGI: read-out: Log TGI (converted)
SK-MEL-2 = assay: Growth inhibition of human SK-MEL2 cells; type: functional; conditions: for TGI: read-out: Log TGI (converted)
[3] = target: Hypoxia inducible factors; HIF-1-alpha, HIF-2-alpha (Homo sapiens, UniProt Q16665+Q99814); assay: Inhibition of HIF1 activation in human T47D cells by TK-luciferase assay; type: cell-based
Procedure, shortened: (§1)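 HIF-1 reporter (pHRE-TK-Luc) assays in transfected PC-3 or T47D cells; HIF-1 induced by hypoxia or by the hypoxia mimetic 1,10-phenanthroline (10 μM); compounds at half-log concentrations; luciferase activity measured; IC50 from experiments in triplicate.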

NCI-H226 = assay: Growth inhibition of human NCI-H226 cells; type: functional; conditions: for CC50: read-out: Log LC50 (the source's name) (converted); for TGI: read-out: Log TGI (converted)
RXF 393 = assay: Growth inhibition of human RXF393 cells; type: functional; conditions: for TGI: read-out: Log TGI (converted)
Malme-3M = assay: Growth inhibition of human MALME-3M cells; type: functional; conditions: for CC50: read-out: Log LC50 (the source's name) (converted); for TGI: read-out: Log TGI (converted)
EKVX = assay: Growth inhibition of human EKVX cells; type: functional; conditions: for CC50: read-out: Log LC50 (the source's name) (converted); for TGI: read-out: Log TGI (converted)
M14 = assay: Growth inhibition of human M14 cells; type: functional; conditions: for TGI: read-out: Log TGI (converted)
[4] = Inhibition of HIF1 activation in PC3 cells by TK-luciferase assay; type: cell-based; conditions: Homo sapiens, PC-3; procedure, shortened: as §1
[5] = Inhibition of 1,10-phenanthroline-induced HIF1 activation in PC3 cells by TK-luciferase assay; type: cell-based; conditions: Homo sapiens, PC-3; procedure, shortened: as §1

CCCc1cc(=O)c2c(OC)c3c(OC)cc(O)c(Oc4c(O)cc(OC)c5c(OC)c6c(=O)cc(CCC)oc6cc45)c3cc2o1
GI50 (OVCAR-4): 2.57 µM
LC50 (OVCAR-4): 37.2 µM
TGI (OVCAR-4): 8.51 µM
GI50 (A498): 18.2 µM
LC50 (A498): 60.3 µM
TGI (A498): 33.1 µM
GI50 (HT-29): 13.2 µM
CC50 (HT-29): 79.4 µM
TGI (HT-29): 32.4 µM
Activity [1]: 40%
GI50 (HCC 2998): 13.5 µM
CC50 (HCC 2998): 56.2 µM
TGI (HCC 2998): 27.5 µM
GI50 (HL-60): 3.89 µM
LC50 (HL-60): 79.4 µM
TGI (HL-60): 11.2 µM
GI50 (SK-MEL-5): 2.09 µM
LC50 (SK-MEL-5): 7.08 µM
TGI (SK-MEL-5): 3.8 µM
GI50 (UACC-257): 3.8 µM
LC50 (UACC-257): 40.7 µM
TGI (UACC-257): 13.8 µM
GI50 (NCI-H460): 10.7 µM
CC50 (NCI-H460): 89.1 µM
TGI (NCI-H460): 30.9 µM
GI50 (IGROV-1): 10.2 µM
CC50 (IGROV-1): 57.5 µM
TGI (IGROV-1): 24 µM
IC50 [2]: 2.4 µM
GI50 (RPMI-8226): 4.9 µM
CC50 (RPMI-8226; read-out: Log LC50 (the source's name) (converted)): 70.8 µM
TGI (RPMI-8226; read-out: Log TGI (converted)): 21.4 µM
GI50 (MOLT-4): 3.24 µM
CC50 (MOLT-4): 97.7 µM
TGI (MOLT-4): 11.5 µM
GI50 (SF-539): 11.2 µM
LC50 (SF-539): 50.1 µM
TGI (SF-539): 23.4 µM
GI50 (OVCAR-8): 4.68 µM
LC50 (OVCAR-8): 100 µM
TGI (OVCAR-8): 53.7 µM
GI50 (TK-10): 17 µM
LC50 (TK-10): 57.5 µM
TGI (TK-10): 31.6 µM
GI50 (SK-MEL-2): 10.7 µM
LC50 (SK-MEL-2): 61.7 µM
TGI (SK-MEL-2): 25.7 µM
IC50 [3]: 7.3 µM
GI50 (NCI-H226): 16.2 µM
CC50 (NCI-H226): 79.4 µM
TGI (NCI-H226): 35.5 µM
GI50 (RXF 393): 1.62 µM
LC50 (RXF 393): 30.2 µM
TGI (RXF 393): 5.62 µM
GI50 (Malme-3M): 7.41 µM
CC50 (Malme-3M): 49 µM
TGI (Malme-3M): 20.4 µM
GI50 (EKVX): 4.37 µM
CC50 (EKVX): 44.7 µM
TGI (EKVX): 16.6 µM
GI50 (M14): 3.02 µM
LC50 (50% lethal concentration) (M14): 34.7 µM
TGI (M14): 11.5 µM
IC50 [4]: 10 µM
IC50 [5]: 3.9 µM

COc1cc(O)cc2cc3oc(C)cc(=O)c3c(O)c12
GI50 (OVCAR-4): 45.7 µM
LC50 (OVCAR-4): > 100 µM
TGI (OVCAR-4): > 100 µM
GI50 (A498): 0.617 µM
LC50 (A498): > 100 µM
TGI (A498): 11.7 µM
GI50 (HT-29): 29.5 µM
CC50 (HT-29): > 100 µM
TGI (HT-29): > 100 µM
Activity [1]: 40%
GI50 (HCC 2998): 24.5 µM
CC50 (HCC 2998): > 100 µM
TGI (HCC 2998): 64.6 µM
GI50 (HL-60): 20.9 µM
LC50 (HL-60): 83.2 µM
TGI (HL-60): 41.7 µM
GI50 (SK-MEL-5): 0.457 µM
LC50 (SK-MEL-5): 34.7 µM
TGI (SK-MEL-5): 12 µM
GI50 (UACC-257): 45.7 µM
LC50 (UACC-257): > 100 µM
TGI (UACC-257): > 100 µM
GI50 (NCI-H460): 19.1 µM
CC50 (NCI-H460): > 100 µM
TGI (NCI-H460): 50.1 µM
GI50 (IGROV-1): 0.437 µM
CC50 (IGROV-1): > 100 µM
TGI (IGROV-1): 23.4 µM
GI50 (MOLT-4): 17.8 µM
CC50 (MOLT-4): > 100 µM
TGI (MOLT-4): 51.3 µM
GI50 (SF-539): 27.5 µM
LC50 (SF-539): > 100 µM
TGI (SF-539): 87.1 µM
GI50 (OVCAR-8): 27.5 µM
LC50 (OVCAR-8): > 100 µM
TGI (OVCAR-8): > 100 µM
GI50 (TK-10): 20.4 µM
LC50 (TK-10): > 100 µM
TGI (TK-10): 61.7 µM
GI50 (SK-MEL-2): 4.9 µM
LC50 (SK-MEL-2): > 100 µM
TGI (SK-MEL-2): 35.5 µM
IC50 [3]: 3.4 µM
GI50 (NCI-H226): 22.4 µM
CC50 (NCI-H226): > 100 µM
TGI (NCI-H226): > 100 µM
GI50 (RXF 393): 20.4 µM
LC50 (RXF 393): > 100 µM
TGI (RXF 393): 53.7 µM
GI50 (Malme-3M): 35.5 µM
CC50 (Malme-3M): > 100 µM
TGI (Malme-3M): 95.5 µM
GI50 (EKVX): 37.2 µM
CC50 (EKVX): > 100 µM
TGI (EKVX): > 100 µM
GI50 (M14): 20 µM
LC50 (50% lethal concentration) (M14): > 100 µM
TGI (M14): 45.7 µM
IC50 [4]: 3.3 µM
IC50 [5]: 2.5 µM
